These results are taken from ChEMBL document CHEMBL1147694, “Synthesis and biological activity of conjugates between paclitaxel and the cell delivery vector penetratin” (Bioorg Med Chem Lett, 2006).

In general, IC50 refers to the concentration needed to halve the response being measured. What is called half-life is the time in which the quantity being followed falls by half. Broadly, the solubility is how much of the substance goes into solution per volume.

Data set [1] has as its system A549. Nature of the data set: Antiproliferative activity against human A549 cell line by MTT assay after 72 hrs. The data set is classed as functional, cell-based. A digest of the protocol: (§1)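 Human tumour cells, MCF7 (breast) and A549 (lung), were exposed to test compounds for 72 h, and growth was read by MTT assay. IC50 is the concentration giving 50% growth inhibition, taken as the mean of three independent experiments.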
A general note: Formazan colour is commonly taken as a measure of viable cells.

Data set [2] can be described thus: Half life in tissue culture medium. Type of data set: ADME. A digest of the protocol: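 Compounds were dissolved in DMEM with 10% foetal calf serum at 1 to 40 (concentration range) and incubated at 37 °C. Aliquots were withdrawn over time and analysed by RP-HPLC and mass spectrometry to give half-life. Analytical RP-HPLC used a MeCN gradient in water with 0.1% TFA over 20 min at 25 °C.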

In data set [3] the test system is MCF7. Nature of the data set: Antiproliferative activity against human MCF7 cell line by MTT assay after 72 hrs. Type of data set: functional, cell-based. A digest of the protocol:
as §1

The subject of data set [4] is MCF7. Nature of the data set: Antiproliferative activity against human MCF7 cell line by MTT assay after 1 hr. Type of data set: functional, cell-based. Conditions: MCF7, 1 h; call rule not given here. Put shortly: (§2)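 Cells were exposed to the conjugates for a short 1 h period, and viability was then quantified by MTT assay.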
Data set [5] relates to A549. Nature of the data set: Antiproliferative activity against human A549 cell line by MTT assay after 1 hr. The data set is classed as functional, cell-based. To be noted: A549, 1 h. A digest of the protocol: as §2
The nature of data set [6]: Aqueous solubility of the compound. The data set is classed as physicochemical.
The mark [7] stands for this setting: Homo sapiens, A549, 72 h, read-out: IC50.
[8] abbreviates: Homo sapiens, MCF7, 72 h, read-out: IC50.

Regarding `CC[C@H](C)[C@H](NC(=O)[C@H](CCCCN)NC(=O)[C@@H](NC(=O)[C@H](CCC(N)=O)NC(=O)[C@H](CCCN=C(N)N)NC(=O)CC(N)CSC1CC(=O)N(CCC(=O)O[C@@H](C(=O)O[C@@H]2C(C)=CC3[C@@H](OC(C)=O)C(=O)[C@@]4(C)[C@H]([C@H](OC(=O)c5ccccc5)[C@@]2(O)C3(C)C)[C@]2(OC(C)=O)CO[C@@H]2C[C@@H]4O)[C@@H](NC(=O)c2ccccc2)c2ccccc2)C1=O)[C@@H](C)CC)C(=O)N[C@@H](Cc1c[nH]c2ccccc12)C(=O)N[C@@H](Cc1ccccc1)C(=O)N[C@@H](CCC(N)=O)C(=O)N[C@@H](CC(N)=O)C(=O)N[C@@H](CCCN=C(N)N)C(=O)N[C@@H](CCCN=C(N)N)C(=O)N[C@@H](CCSC)C(=O)N[C@@H](CCCCN)C(=O)N[C@@H](Cc1c[nH]c2ccccc12)C(=O)N[C@@H](CCCCN)C(=O)N[C@@H](CCCCN)C(=O)O` (stereo partly specified), the IC50 with A549 [1] (setting [7]) is 270 nM.

The compound `CC[C@H](C)[C@H](NC(=O)[C@H](CCCCN)NC(=O)[C@@H](NC(=O)[C@H](CCC(N)=O)NC(=O)[C@H](CCCN=C(N)N)NC(=O)CC(N)CSC1CC(=O)N(CCC(=O)O[C@@H](C(=O)O[C@@H]2C(C)=CC3[C@@H](OC(C)=O)C(=O)[C@@]4(C)[C@H]([C@H](OC(=O)c5ccccc5)[C@@]2(O)C3(C)C)[C@]2(OC(C)=O)CO[C@@H]2C[C@@H]4O)[C@@H](NC(=O)c2ccccc2)c2ccccc2)C1=O)[C@@H](C)CC)C(=O)N[C@@H](Cc1c[nH]c2ccccc12)C(=O)N[C@@H](Cc1ccccc1)C(=O)N[C@@H](CCC(N)=O)C(=O)N[C@@H](CC(N)=O)C(=O)N[C@@H](CCCN=C(N)N)C(=O)N[C@@H](CCCN=C(N)N)C(=O)N[C@@H](CCSC)C(=O)N[C@@H](CCCCN)C(=O)N[C@@H](Cc1c[nH]c2ccccc12)C(=O)N[C@@H](CCCCN)C(=O)N[C@@H](CCCCN)C(N)=O` (stereo partly specified) gave a half-life in data set [2] of more than 8 h. For the same compound, the IC50 in the data set on MCF7 [3] (setting [8]) is less than 17 nM; with MCF7 [4], 202 nM; in the data set on A549 [5] it was 618 nM; with A549 [1] (setting [7]) it was less than 15 nM.

For the compound `CSCC[C@H](NC(=O)[C@H](CCCN=C(N)N)NC(=O)[C@H](CCCN=C(N)N)NC(=O)CC(N)CSC1CC(=O)N(CCC(=O)O[C@@H](C(=O)O[C@@H]2C(C)=CC3[C@@H](OC(C)=O)C(=O)[C@@]4(C)[C@H]([C@H](OC(=O)c5ccccc5)[C@@]2(O)C3(C)C)[C@]2(OC(C)=O)CO[C@@H]2C[C@@H]4O)[C@@H](NC(=O)c2ccccc2)c2ccccc2)C1=O)C(=O)N[C@@H](CCCCN)C(=O)N[C@@H](Cc1c[nH]c2ccccc12)C(=O)N[C@@H](CCCCN)C(=O)N[C@@H](CCCCN)C(N)=O` (stereo partly specified), the half-life in data set [2] was more than 8 h. For the same compound, the IC50 in the data set on MCF7 [3] (setting [8]) is less than 15 nM; with MCF7 [4], 325 nM; in the data set with A549 [5], 43 nM; in the data set on A549 [1] (setting [7]), less than 15 nM. In addition, the solubility in data set [6] was more than 10000 µg/mL.

Turning to `CC(=O)O[C@H]1C(=O)[C@@]2(C)[C@H]([C@H](OC(=O)c3ccccc3)[C@]3(O)C[C@H](OC(=O)[C@H](O)[C@@H](NC(=O)c4ccccc4)c4ccccc4)C(C)=C1C3(C)C)[C@]1(OC(C)=O)CO[C@@H]1C[C@@H]2O` [PACLITAXEL], the IC50 was less than 15 nM with MCF7 [3] (setting [8]), 43 nM with MCF7 [4], 28 nM in the data set on A549 [5] and less than 15 nM in the data set with A549 [1] (setting [7]). The compound further gave a solubility in data set [6] of less than 10 µg/mL.

For the compound `CC[C@H](C)[C@H](NC(=O)[C@H](CCCCN)NC(=O)[C@@H](NC(=O)[C@H](CCC(N)=O)NC(=O)[C@@H](N)CCCNC(=N)N)[C@@H](C)CC)C(=O)N[C@@H](Cc1c[nH]c2ccccc12)C(=O)N[C@@H](Cc1ccccc1)C(=O)N[C@@H](CCC(N)=O)C(=O)N[C@@H](CC(N)=O)C(=O)N[C@@H](CCCNC(=N)N)C(=O)N[C@@H](CCCNC(=N)N)C(=O)N[C@@H](CCSC)C(=O)N[C@@H](CCCCN)C(=O)N[C@@H](Cc1c[nH]c2ccccc12)C(=O)N[C@@H](CCCCN)C(=O)N[C@@H](CCCCN)C(N)=O` [PENETRATIN], the IC50 entry in the data set with MCF7 [3] (mcf7) and in the data set on A549 [1] (a549) was “Not Active” each time.

Take H-RRMKWKK-NH2: the IC50 result in the data set on MCF7 [3] (mcf7) and in the data set on A549 [1] (a549) was “Not Active” in each case.
